This is an account of results in ChEMBL document CHEMBL1123517, “Synthesis and antiallergic activity of a novel series of 5-lipoxygenase inhibitors” (J Med Chem, 1986).

Assay [1] relates to Cavia porcellus. Nature of the assay: In vivo inhibition of ovalbumin induced bronchoconstriction in guinea pig by 50 mg/kg 10 min prior to challenge. Format: functional. A digest of the protocol:
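Male Hartley guinea pigs (350–600 g) sensitized to OA (5 mg ip + 5 mg sc), used 3–5 weeks later under pentobarbital (50 mg/kg ip), artificially ventilated. Indomethacin 10 mg/kg iv 9 min before challenge, chlorpheniramine 1.0 mg/kg iv 1 min later. Drug 50 mg/kg id 10 min before aerosolized 1% OA; controls saline.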

The species named for the next assay is Rattus norvegicus. Nature of the assay: Compound was tested in vitro for inhibition of 5-HETE production in isolated rat polymorphonuclear leukocytes (PMNs) at 50 uM. Format: functional.
In assay [2] the target is T1, Polyunsaturated fatty acid 5-lipoxygenase (Rattus norvegicus, UniProt P12527).
T1 sequence (P12527 whole entry): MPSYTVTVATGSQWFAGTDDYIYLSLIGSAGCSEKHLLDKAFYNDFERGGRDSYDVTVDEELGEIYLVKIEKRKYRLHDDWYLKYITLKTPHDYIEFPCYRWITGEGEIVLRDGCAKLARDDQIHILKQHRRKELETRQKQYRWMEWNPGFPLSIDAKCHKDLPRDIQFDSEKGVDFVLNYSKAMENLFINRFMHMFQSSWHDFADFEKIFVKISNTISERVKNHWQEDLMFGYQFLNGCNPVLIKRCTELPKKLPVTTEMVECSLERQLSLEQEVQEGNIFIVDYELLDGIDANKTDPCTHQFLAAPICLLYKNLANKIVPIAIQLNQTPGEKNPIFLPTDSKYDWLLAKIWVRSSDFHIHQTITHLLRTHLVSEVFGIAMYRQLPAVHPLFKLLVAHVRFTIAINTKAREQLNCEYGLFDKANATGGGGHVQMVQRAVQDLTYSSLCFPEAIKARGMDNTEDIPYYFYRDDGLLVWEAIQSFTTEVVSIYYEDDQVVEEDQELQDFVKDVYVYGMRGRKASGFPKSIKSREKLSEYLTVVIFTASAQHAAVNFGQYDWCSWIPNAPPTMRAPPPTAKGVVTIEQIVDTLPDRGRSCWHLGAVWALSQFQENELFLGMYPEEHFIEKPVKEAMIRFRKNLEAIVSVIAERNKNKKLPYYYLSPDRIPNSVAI
Nature of the assay: In vitro for inhibition of 5-HETE production in isolated rat polymorphonuclear leukocytes (PMNs). Format: functional. A digest of the protocol: (§1)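 Peritoneal PMNs from female Wistar rats (150–250 g) given 6% glycogen ip; harvested at 24 h by lavage, resuspended at 2×10^7 cells/mL in HBSS with Ca2+/Mg2+ and 10 mM L-cysteine. Drug or vehicle preincubated 10 min at 37 °C; then A23187 (10 μM) plus 0.5 μCi [14C]arachidonic acid for 10 min. Stopped at pH 3.5, ether-extracted; IC50 per metabolite by nonlinear regression.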

The target of assay [3] is T1, Polyunsaturated fatty acid 5-lipoxygenase. Nature of the assay: In vitro for inhibition of LTB4 (leukotriene B4) production in isolated rat polymorphonuclear leukocytes (PMNs). Format: functional. Put shortly: as §1
The species entered for assay [4] is Cavia porcellus. Nature of the assay: Competitive inhibition of LTD4-induced contraction of isolated guinea pig tracheal spiral strips.

The inhibition in vivo is the drop in the measured response relative to a control, in per cent. On to `CCc1ccc(OCc2cccc(NC(=O)CC(=O)OC)c2)cc1OC`, for which the inhibition in vivo at 50 mg/kg in the assay on Cavia porcellus [1] is 0.2%.

Usually inhibition stands for the relative decrease from the control value, in per cent. Regarding `COC(=O)CC(=O)Nc1cccc(COc2ccc(C(C)=O)cc2)c1`, the inhibition in vivo at 50 mg/kg in the assay with Cavia porcellus [1] amounted to 37.2%. The molecule further displayed an inhibition at 50 µM in the assay filed under Rattus norvegicus of less than 50%.

By IC50 is commonly meant the concentration needed to halve the response being measured. The low end stands for inhibition by little substance, the high end for a need for much substance. As to `CCCCCCc1ccc(OCc2cccc(NC(=O)CC(=O)OC)c2)cc1OC`, in the assay on Cavia porcellus [1], the inhibition in vivo at 50 mg/kg is -0.2%. For the same molecule, the IC50 is 1.59 µM in assay [2] and 1.7 µM in assay [3].

As to `CCc1ccc(OCc2cccc(NC(=O)CCC(=O)OC)c2)cc1OC`, the inhibition in vivo at 50 mg/kg in the assay on Cavia porcellus [1] was 0.2%. For the same molecule, the IC50 in assay [2] amounted to 5.6 µM; in assay [3], 7.09 µM.

Consider `CCCCCC(=O)c1ccc(OCc2cccc(NC(=O)CC(=O)OC)c2)cc1O`, for which the inhibition in vivo at 50 mg/kg in the assay on Cavia porcellus [1] was -0.5%.

`CCCc1c(OCCCCc2nnn[nH]2)ccc(C(C)=O)c1O` [TOMELUKAST]: the inhibition in vivo at 50 mg/kg in the assay with Cavia porcellus [1] came out at 78.8%. The IC50 in assay [2] came to 41 µM; in assay [3], 21.6 µM.

`COC(=O)CC(=O)Nc1cccc(COc2ccc(C(C)=O)c(OC)c2)c1`: the inhibition in vivo at 50 mg/kg with Cavia porcellus [1] amounted to 64.3%.

On to `COC(=O)CCCC(=O)Nc1cccc(COc2ccc(C(C)=O)c(F)c2)c1`, for which the inhibition in vivo at 50 mg/kg in the assay with Cavia porcellus [1] is 0%.

On to `COC(=O)C1CC(=O)N(c2cccc(COc3ccc(C(C)=O)c(F)c3)c2)C1` (configuration not stated), for which the IC50 was determined as 5.35 µM in assay [2] and 20.4 µM in assay [3].

As for `COC(=O)CCCC(=O)Nc1cccc(COc2ccc(C(C)=O)c(O)c2)c1`, the inhibition in vivo at 50 mg/kg with Cavia porcellus [1] is -0.1%. Also, the IC50 in assay [2] worked out at 32.7 µM; in assay [3], 39.3 µM.

`COC(=O)CCC(=O)Nc1cccc(COc2ccc(C(C)=O)c(O)c2)c1`: the inhibition in vivo at 50 mg/kg in the assay with Cavia porcellus [1] was found to be 37.9%.

For the molecule `COC(=O)CCC(=O)Nc1cccc(COc2ccc(C(C)=O)c(OC)c2)c1`, the inhibition in vivo at 50 mg/kg in the assay on Cavia porcellus [1] came out at 0.11%.

In the case of `CCCCCC(=O)c1ccc(OCc2cccc(NC(=O)CC(=O)OC)c2)cc1OC`, in the assay with Cavia porcellus [1], the inhibition in vivo at 50 mg/kg was 0%.

As for `COC(=O)C(=O)Nc1cccc(COc2ccc(C(C)=O)c(F)c2)c1`, in the assay on Cavia porcellus [1], the inhibition in vivo at 50 mg/kg amounted to 57.3%.

One may read the pKB as −log10 of the KB, conventionally taken in molar units. A lower pKB goes with a large KB. In the case of `COC(=O)CC(=O)Nc1cccc(COc2ccc(C(C)=O)c(O)c2)c1`, the inhibition in vivo at 50 mg/kg with Cavia porcellus [1] came out at 61.4%. For the same molecule, the IC50 in assay [2] stood at 14.2 µM; in assay [3] it was 11.7 µM. In the assay listed under Cavia porcellus [4], the pKB is given as 4.94.

For `CCCCCC(=O)c1ccc(OCc2cccc(NC(=O)CCC(=O)OC)c2)cc1OC`, the inhibition in vivo at 50 mg/kg in the assay with Cavia porcellus [1] was 0%. In addition, the values for the IC50 in assay [2] and in assay [3] were 3.71 µM and 3.87 µM, respectively.

With `CCCCCC(=O)c1ccc(OCc2cccc(NC(=O)CCC(=O)OC)c2)cc1O`, in the assay with Cavia porcellus [1], the inhibition in vivo at 50 mg/kg was 0%.

As to `COC(=O)CC(=O)Nc1cccc(COc2cccc(OC)c2)c1`, the inhibition at 50 µM in the assay listed under Rattus norvegicus is less than 50%.

Take `CCCCCCc1ccc(OCc2cccc(NC(=O)CCC(=O)OC)c2)cc1OC`: the inhibition in vivo at 50 mg/kg in the assay with Cavia porcellus [1] was found to be 0.2%.

`COC(=O)CC(=O)Nc1cccc(COc2ccc(C(C)=O)c(F)c2)c1`: the inhibition in vivo at 50 mg/kg in the assay on Cavia porcellus [1] amounted to 0%. Also, the IC50 in assay [2] stood at 25.5 µM; in assay [3], 22.5 µM.

For `COC(=O)C(=O)Nc1cccc(COc2ccc(C(C)=O)c(O)c2)c1`, the inhibition in vivo at 50 mg/kg with Cavia porcellus [1] turned out to be 0.1%. The IC50 in assay [2] was determined as 25.1 µM; in assay [3], 39.5 µM.

Consider `COC(=O)CCC(=O)Nc1cccc(COc2ccc(C(C)=O)c(F)c2)c1`, for which, in the assay with Cavia porcellus [1], the inhibition in vivo at 50 mg/kg is 20.8%.

As to `CCCc1c(OCc2cccc(NC(=O)CC(=O)OC)c2)ccc(C(C)=O)c1O`, the inhibition in vivo at 50 mg/kg in the assay on Cavia porcellus [1] stood at 24.8%.
